The text below walks through data of ChEMBL document CHEMBL1268868, “Discovery and mechanistic study of a class of protein arginine methylation inhibitors” (J Med Chem, 2010).

What is called IC50 is the concentration that gives 50% inhibition. As usually defined, the residual activity is the activity still measured, relative to the control.

Activity calls are given as the source filed them. No cut-off for these calls is given here.

Sequence of Protein arginine N-methyltransferase 3 (O60678 whole entry): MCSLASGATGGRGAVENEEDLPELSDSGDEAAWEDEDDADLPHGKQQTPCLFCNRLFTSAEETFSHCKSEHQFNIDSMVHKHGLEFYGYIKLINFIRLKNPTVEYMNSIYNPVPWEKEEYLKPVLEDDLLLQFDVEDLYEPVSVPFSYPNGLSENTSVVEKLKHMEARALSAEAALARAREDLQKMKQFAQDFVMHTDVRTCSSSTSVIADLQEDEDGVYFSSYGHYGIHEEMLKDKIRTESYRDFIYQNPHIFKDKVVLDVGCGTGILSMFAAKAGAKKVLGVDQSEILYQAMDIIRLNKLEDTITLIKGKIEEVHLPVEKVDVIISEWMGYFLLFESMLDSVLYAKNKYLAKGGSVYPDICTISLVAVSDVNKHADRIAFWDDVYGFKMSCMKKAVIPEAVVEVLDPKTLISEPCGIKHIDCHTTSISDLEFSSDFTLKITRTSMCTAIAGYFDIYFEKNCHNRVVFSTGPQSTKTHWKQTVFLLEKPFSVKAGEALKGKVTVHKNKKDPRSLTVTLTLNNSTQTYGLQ
Sequence of Protein arginine N-methyltransferase 6 (Q96LA8 whole entry): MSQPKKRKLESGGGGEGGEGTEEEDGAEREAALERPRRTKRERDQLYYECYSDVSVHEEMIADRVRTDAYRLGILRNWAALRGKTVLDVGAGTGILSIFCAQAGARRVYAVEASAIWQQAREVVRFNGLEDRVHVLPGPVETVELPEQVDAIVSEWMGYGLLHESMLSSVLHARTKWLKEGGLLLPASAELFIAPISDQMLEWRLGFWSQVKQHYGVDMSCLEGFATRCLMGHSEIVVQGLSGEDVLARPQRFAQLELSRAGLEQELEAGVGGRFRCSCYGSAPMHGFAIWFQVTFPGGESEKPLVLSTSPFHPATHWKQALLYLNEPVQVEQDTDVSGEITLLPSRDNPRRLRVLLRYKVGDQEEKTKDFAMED

One experiment has as its target T1, Protein arginine N-methyltransferase 1 (Homo sapiens, UniProt Q99873). Briefly: Inhibition of His6x-tagged PRMT1-mediated arginine methylation expressed in Escherichia coli BL21 (DE3) assessed as residual activity at 500 uM using H4(1-20) and [14C]-AdoMet by scintillation counting.
Target sequence in this assay (Q99873 whole entry, looked up): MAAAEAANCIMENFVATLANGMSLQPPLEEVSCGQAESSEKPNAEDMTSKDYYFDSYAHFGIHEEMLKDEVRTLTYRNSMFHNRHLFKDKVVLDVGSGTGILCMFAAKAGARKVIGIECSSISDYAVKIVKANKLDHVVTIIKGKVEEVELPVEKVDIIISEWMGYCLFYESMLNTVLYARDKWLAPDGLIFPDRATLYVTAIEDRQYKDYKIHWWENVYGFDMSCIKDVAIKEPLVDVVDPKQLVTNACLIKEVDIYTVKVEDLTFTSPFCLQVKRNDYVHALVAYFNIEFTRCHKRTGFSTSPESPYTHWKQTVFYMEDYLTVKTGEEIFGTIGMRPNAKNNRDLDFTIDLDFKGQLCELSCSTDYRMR
As to `CCOc1ccc(S(=O)(=O)NCCNS(=O)(=O)c2ccc(OCC)c3ccccc23)c2ccccc12`, the inhibition entry is “inactive”.

For `CC(=O)Nc1cc([N+](=O)[O-])c(N(C)S(=O)(=O)c2ccccc2)c2ccccc12`, the inhibition entry is “inactive”.

Regarding `COc1cc(C=O)cc(I)c1OS(=O)(=O)c1ccc2ccccc2c1`, the inhibition result is “inactive”.

As for `Nc1cc(S(=O)(=O)O)cc2cccc(S(=O)(=O)O)c12`, the inhibition entry is “inactive”.

With `COc1ccc(S(=O)(=O)Oc2ccc3ccccc3c2)c2ccccc12`, the inhibition entry is “inactive”.

`CCOC(=O)c1ccc(N2C(=O)CC(Sc3ccccc3C(=O)O)C2=O)cc1` (stereo not given): the inhibition result was “inactive”.

Take `CNc1ccc2c(O)cc(S(=O)(=O)O)cc2c1`: the inhibition result was “inactive”.

Take `CCOc1cc(C=O)cc(Br)c1OS(=O)(=O)c1ccc2ccccc2c1`: the inhibition entry is “inactive”.

Turning to `O=S(=O)(O)c1cc(O)c2c(S(=O)(=O)O)cc(S(=O)(=O)O)cc2c1`, the inhibition entry was “inactive”.

As for `O=S(=O)(Nc1ccccc1)c1cc(S(=O)(=O)Nc2ccccc2)c2cc(O)ccc2c1`, the inhibition result was “inactive”.

Regarding `O=S(=O)(Oc1cccc2c(OS(=O)(=O)c3ccccc3)cccc12)c1ccccc1`, the inhibition entry was “inactive”.

Take `NS(=O)(=O)c1ccc2c(O)cc(S(N)(=O)=O)cc2c1`: the inhibition entry was “inactive”.

For `CCOc1cc(C=O)ccc1OS(=O)(=O)c1ccc2ccccc2c1`, the inhibition result is “inactive”.

As to `O=S(=O)(Oc1c(Br)cc(Br)cc1Br)c1ccc2ccccc2c1`, the inhibition entry was “inactive”.

Consider `O=Cc1ccc(OS(=O)(=O)c2ccc3ccccc3c2)c(Br)c1`, for which the inhibition entry was “inactive”.

Regarding `NS(=O)(=O)c1ccc(CNc2ccnc3cc4ccccc4cc23)cc1`, the inhibition entry was “inactive”.

As to `COc1ccc(S(=O)(=O)Nc2ccc(S(=O)(=O)Nc3cccc4ccccc34)cc2)cc1OC`, the inhibition result is “inactive”.

The target in another experiment is T2, Histone acetyltransferase p300 (Homo sapiens, UniProt Q09472). Briefly: Inhibition of HAT p300-mediated […] using H4(1-20) and [14C]-acetyl CoA by scintillation counting. In a few lines: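 Recombinant p300 HAT domain (1287-1666), 20 nM, with 10 μM H4(1-20) and 10 μM [14C]-acetyl CoA plus increasing inhibitor in 50 mM HEPES pH 8.0, 50 mM NaCl, 0.5 mM DTT, 1 mM EDTA; 10 min at 30 °C. Quenched on P81 filter paper, acetylated product counted by liquid scintillation; fractional activity plotted against inhibitor concentration.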
T2 sequence (Q09472 whole entry, the tested form may be a part): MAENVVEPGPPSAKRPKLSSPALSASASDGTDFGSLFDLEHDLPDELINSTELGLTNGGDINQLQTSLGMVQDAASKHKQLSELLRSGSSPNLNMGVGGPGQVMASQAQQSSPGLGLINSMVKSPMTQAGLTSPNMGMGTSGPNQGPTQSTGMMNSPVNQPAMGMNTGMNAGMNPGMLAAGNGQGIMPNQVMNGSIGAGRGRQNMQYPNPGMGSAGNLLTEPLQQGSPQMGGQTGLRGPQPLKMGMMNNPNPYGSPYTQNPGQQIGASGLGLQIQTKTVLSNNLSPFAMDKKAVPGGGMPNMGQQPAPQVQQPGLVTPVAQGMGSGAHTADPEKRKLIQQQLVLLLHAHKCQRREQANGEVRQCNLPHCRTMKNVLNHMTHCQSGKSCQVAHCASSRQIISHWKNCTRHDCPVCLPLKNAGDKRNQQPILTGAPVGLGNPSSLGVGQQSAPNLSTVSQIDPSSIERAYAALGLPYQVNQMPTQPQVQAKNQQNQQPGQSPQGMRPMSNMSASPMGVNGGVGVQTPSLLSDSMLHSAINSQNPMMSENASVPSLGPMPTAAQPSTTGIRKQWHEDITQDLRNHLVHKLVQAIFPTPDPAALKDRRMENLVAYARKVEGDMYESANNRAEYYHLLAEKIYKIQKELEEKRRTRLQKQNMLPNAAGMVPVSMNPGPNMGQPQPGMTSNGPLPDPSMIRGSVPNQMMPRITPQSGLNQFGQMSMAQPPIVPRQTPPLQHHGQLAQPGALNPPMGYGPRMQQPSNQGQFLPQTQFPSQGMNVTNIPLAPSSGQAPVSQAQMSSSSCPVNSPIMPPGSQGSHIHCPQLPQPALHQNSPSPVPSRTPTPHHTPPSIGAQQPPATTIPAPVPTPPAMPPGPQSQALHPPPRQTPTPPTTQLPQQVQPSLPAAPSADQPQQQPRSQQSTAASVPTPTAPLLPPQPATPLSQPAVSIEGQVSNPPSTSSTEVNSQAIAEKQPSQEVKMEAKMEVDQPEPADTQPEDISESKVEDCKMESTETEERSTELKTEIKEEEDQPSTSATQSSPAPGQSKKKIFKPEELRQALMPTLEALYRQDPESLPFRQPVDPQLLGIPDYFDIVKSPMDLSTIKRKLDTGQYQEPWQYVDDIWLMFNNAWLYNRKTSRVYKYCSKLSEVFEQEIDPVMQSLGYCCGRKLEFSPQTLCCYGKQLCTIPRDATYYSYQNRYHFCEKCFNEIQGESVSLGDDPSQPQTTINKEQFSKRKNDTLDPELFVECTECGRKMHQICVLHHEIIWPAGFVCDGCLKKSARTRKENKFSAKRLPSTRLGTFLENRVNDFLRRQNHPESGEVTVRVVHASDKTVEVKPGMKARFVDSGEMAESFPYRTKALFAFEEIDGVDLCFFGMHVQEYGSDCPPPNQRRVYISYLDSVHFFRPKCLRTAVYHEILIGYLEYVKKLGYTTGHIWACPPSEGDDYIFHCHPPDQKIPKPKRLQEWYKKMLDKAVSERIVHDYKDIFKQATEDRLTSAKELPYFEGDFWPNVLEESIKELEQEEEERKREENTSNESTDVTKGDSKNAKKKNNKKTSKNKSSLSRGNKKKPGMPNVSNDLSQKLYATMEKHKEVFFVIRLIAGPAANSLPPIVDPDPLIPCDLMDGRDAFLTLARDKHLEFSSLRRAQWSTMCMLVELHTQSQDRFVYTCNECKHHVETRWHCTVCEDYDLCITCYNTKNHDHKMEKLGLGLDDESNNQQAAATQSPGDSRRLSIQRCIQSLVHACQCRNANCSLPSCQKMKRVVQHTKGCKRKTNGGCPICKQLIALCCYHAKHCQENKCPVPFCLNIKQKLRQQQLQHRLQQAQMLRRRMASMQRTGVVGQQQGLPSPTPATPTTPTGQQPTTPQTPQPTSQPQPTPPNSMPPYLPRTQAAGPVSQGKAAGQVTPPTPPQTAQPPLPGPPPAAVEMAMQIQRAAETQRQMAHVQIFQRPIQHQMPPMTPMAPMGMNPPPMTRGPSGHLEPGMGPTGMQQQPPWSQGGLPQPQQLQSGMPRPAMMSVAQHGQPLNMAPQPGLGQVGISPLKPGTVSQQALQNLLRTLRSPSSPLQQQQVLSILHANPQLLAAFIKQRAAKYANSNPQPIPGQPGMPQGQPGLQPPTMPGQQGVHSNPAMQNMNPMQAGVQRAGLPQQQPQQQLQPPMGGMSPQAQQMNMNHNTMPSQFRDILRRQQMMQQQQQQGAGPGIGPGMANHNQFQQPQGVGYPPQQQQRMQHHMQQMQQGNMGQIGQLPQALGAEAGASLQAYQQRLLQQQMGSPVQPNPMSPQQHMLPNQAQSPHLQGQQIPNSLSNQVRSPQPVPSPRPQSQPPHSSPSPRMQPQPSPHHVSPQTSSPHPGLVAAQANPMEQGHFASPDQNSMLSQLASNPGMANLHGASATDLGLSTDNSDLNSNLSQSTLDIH
`O=C(Nc1ccc2c(O)cc(S(=O)(=O)O)cc2c1)Nc1ccc2c(O)cc(S(=O)(=O)O)cc2c1` displayed a concentration for half-maximal inhibition (IC50) of 118 µM.

Turning to `CC(=O)Nc1ccc(/N=N/c2c(S(=O)(=O)O)cc3cc(NC(=O)Nc4ccc5c(O)c(/N=N/c6ccccc6)c(S(=O)(=O)O)cc5c4)ccc3c2O)cc1`, the IC50 is 21.3 µM.

The next experiment deals with T1, Protein arginine N-methyltransferase 1. Nature of the experiment: Inhibition of His6x-tagged PRMT1-mediated protein arginine methylation expressed in Escherichia coli BL21 (DE3) using GAR R4 peptide and [14C]-AdoMet by scintillation counting.
Target sequence in this assay (Q99873 whole entry): as the sequence (Q99873 whole entry, looked up) above
With `Cc1ccc(C(=O)Nc2ccc(S(=O)(=O)O)c3cc(S(=O)(=O)O)cc(S(=O)(=O)O)c23)cc1NC(=O)c1cccc(NC(=O)Nc2cccc(C(=O)Nc3cc(C(=O)Nc4ccc(S(=O)(=O)O)c5cc(S(=O)(=O)O)cc(S(=O)(=O)O)c45)ccc3C)c2)c1` [SURAMIN], 1010 µM corresponded to half-maximal inhibition (IC50).

In turn, `O=S(=O)(O)c1cc(O)c2c(/N=N/c3c(S(=O)(=O)O)cc4cc(S(=O)(=O)O)cc(O)c4c3O)cc(S(=O)(=O)O)cc2c1` came in with a half-inhibitory concentration (IC50) of 463 µM.

Another experiment shares this target. Nature of the experiment: Inhibition of His6x-tagged PRMT1-mediated protein arginine methylation expressed in Escherichia coli BL21 (DE3) assessed as retained fractional activity of enzyme at 100 uM using H4(1-20) and [14C]-AdoMet by scintillation counting. Details: scale not given: the % may be the effect or the level left. A digest of the protocol: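 His6x-PRMT1 (0.1 μM) with 2 μM H4(1-20) and 5 μM [14C]-AdoMet, compound at 100 μM or absent, 30 °C in 50 mM HEPES pH 8.0, 0.5 mM DTT, 1 mM EDTA, 50 mM NaCl. Substrates and compound preincubated 5 min before enzyme addition. Quenched on P81 paper, NaHCO3 wash, methylated product counted by liquid scintillation.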
Target sequence in this assay (Q99873 whole entry, looked up): as above
`O=C1N=c2ccccc2=C1Nc1ccc(Cc2ccc(NC3=c4ccccc4=NC3=O)cc2)cc1`: the Activity amounted to 100%.

For the compound `CCOC(=O)[C@H]1CCCN(S(=O)(=O)c2cc(S(=O)(=O)c3ccccc3)cs2)C1`, the Activity was 100%.

In the case of `Cc1ccccc1Nc1nc(-c2ccccc2)c(C(=O)Nc2cccnc2)s1`, the Activity stood at 100%.

For `Cn1c(SCC(=O)Nc2ccccc2)nnc1-c1cncc(C#Cc2ccccc2)c1`, the Activity worked out at 100%.

In the case of `N#Cc1cccc(C#N)c1Oc1ccc(S(=O)(=O)Nc2ccc(Cl)cc2)cc1`, the Activity turned out to be 100%.

For `O=C(OC[C@@H]1CO[C@@](Cn2ccnc2)(c2ccc(Cl)cc2Cl)O1)c1ccccc1`, the Activity was determined as 100%.

The next experiment has the same target. Briefly: Inhibition of His6x-tagged PRMT1-mediated protein arginine methylation expressed in Escherichia coli BL21 (DE3) using H4(1-20) and [14C]-SAM by scintillation counting.
Target sequence in this assay (Q99873 whole entry): as the sequence (Q99873 whole entry, looked up) above
`Cc1ccc(C(=O)Nc2ccc(S(=O)(=O)O)c3cc(S(=O)(=O)O)cc(S(=O)(=O)O)c23)cc1NC(=O)c1cccc(NC(=O)Nc2cccc(C(=O)Nc3cc(C(=O)Nc4ccc(S(=O)(=O)O)c5cc(S(=O)(=O)O)cc(S(=O)(=O)O)c45)ccc3C)c2)c1` [SURAMIN] displayed an IC50 of 5.33 µM.

`O=S(=O)(O)c1cc(O)c2c(/N=N/c3c(S(=O)(=O)O)cc4cc(S(=O)(=O)O)cc(O)c4c3O)cc(S(=O)(=O)O)cc2c1` showed an IC50 of 72.1 µM.

The target is the same in another experiment. Nature of the experiment: Inhibition of His6x-tagged PRMT1-mediated arginine methylation expressed in Escherichia coli BL21 (DE3) assessed as residual activity at 100 uM using H4(1-20) and [14C]-AdoMet by scintillation counting; values are per cent of control.
Target sequence in this assay (Q99873 whole entry, looked up): as above
On to `O=C(Nc1cccc2c(S(=O)(=O)O)cccc12)c1ccccc1`, for which the residual activity was determined as 86.9%.

With `CC(=O)Nc1ccc2cc(S(=O)(=O)O)cc(OS(=O)(=O)c3ccccc3)c2c1`, the residual activity stood at 71.4%.

For a further experiment, the target named is Protein arginine N-methyltransferase 6 (Homo sapiens, UniProt Q96LA8). Briefly: Inhibition of His6x-tagged PRMT6-mediated arginine methylation expressed in Escherichia coli BL21 (DE3) using H3(1-31) peptide and [14C]-SAM by scintillation counting. A digest of the protocol:
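His6x-PRMT6 from E. coli BL21(DE3), Ni-NTA purified; 0.5 μM enzyme, 10 μM H3(1-31), 5 μM [14C]-SAM and varied inhibitor at 30 °C in HEPES pH 8.0 buffer with DTT, EDTA, NaCl; 5 min preincubation before enzyme. Product captured on P81 paper, counted by liquid scintillation; IC50 taken at half-maximal activity.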
`CC(=O)Nc1ccc(/N=N/c2c(S(=O)(=O)O)cc3cc(NC(=O)Nc4ccc5c(O)c(/N=N/c6ccccc6)c(S(=O)(=O)O)cc5c4)ccc3c2O)cc1` registered a half-maximal inhibitory concentration (IC50) of 39.2 µM.

Another experiment deals with Protein arginine N-methyltransferase 3 (Homo sapiens, UniProt O60678). Briefly: Inhibition of His6x-tagged PRMT3-mediated arginine methylation expressed in Escherichia coli BL21 (DE3) using GAR R4 peptide and [14C]-SAM by scintillation counting. A digest of the protocol:
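His6x-PRMT3 expressed in E. coli BL21(DE3), Ni-NTA purified; 0.1 μM enzyme, 2 μM R4 peptide, 5 μM [14C]-SAM, varied inhibitor, 30 °C in 50 mM HEPES pH 8.0, 0.5 mM DTT, 1 mM EDTA, 50 mM NaCl; 5 min preincubation before enzyme. P81 filter capture, liquid scintillation; IC50 = inhibitor concentration giving half-maximal activity.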
`CC(=O)Nc1ccc(/N=N/c2c(S(=O)(=O)O)cc3cc(NC(=O)Nc4ccc5c(O)c(/N=N/c6ccccc6)c(S(=O)(=O)O)cc5c4)ccc3c2O)cc1` registered an IC50 of 7.1 µM.

For another experiment, the target named is T3, Histone-arginine methyltransferase CARM1 (Mus musculus, UniProt Q9WVG6).
T3 sequence (Q9WVG6 whole entry): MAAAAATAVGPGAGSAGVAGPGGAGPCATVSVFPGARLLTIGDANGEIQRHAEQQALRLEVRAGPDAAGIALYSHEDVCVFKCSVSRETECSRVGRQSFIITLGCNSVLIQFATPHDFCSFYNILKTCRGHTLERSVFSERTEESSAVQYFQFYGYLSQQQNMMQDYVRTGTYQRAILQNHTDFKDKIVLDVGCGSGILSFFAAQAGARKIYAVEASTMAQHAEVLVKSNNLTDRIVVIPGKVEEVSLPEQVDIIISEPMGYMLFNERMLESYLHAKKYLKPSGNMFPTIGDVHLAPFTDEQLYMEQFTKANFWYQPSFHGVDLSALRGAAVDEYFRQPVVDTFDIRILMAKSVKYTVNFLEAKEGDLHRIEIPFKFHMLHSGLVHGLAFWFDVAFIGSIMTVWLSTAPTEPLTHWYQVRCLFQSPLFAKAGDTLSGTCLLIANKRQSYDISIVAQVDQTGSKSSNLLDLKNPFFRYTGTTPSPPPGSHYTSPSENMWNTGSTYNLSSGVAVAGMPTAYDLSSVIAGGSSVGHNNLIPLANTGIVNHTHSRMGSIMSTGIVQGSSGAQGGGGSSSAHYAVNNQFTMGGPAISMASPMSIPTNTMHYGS
Nature of the experiment: Inhibition of mouse GST-tagged CARM1-mediated arginine methylation expressed in Escherichia coli BL21 (DE3) using H3(1-31) and [14C]-SAM by scintillation counting. A digest of the protocol: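 GST-tagged mouse CARM1 from E. coli BL21(DE3), glutathione-agarose purified; 5 μM enzyme, 1 mM H3(1-31), 30 μM [14C]-SAM, inhibitor up to 500 μM, 30 °C in 50 mM HEPES pH 8.0, 0.5 mM DTT, 1 mM EDTA, 50 mM NaCl. P81 filter capture, liquid scintillation counting.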
In turn, `CC(=O)Nc1ccc(/N=N/c2c(S(=O)(=O)O)cc3cc(NC(=O)Nc4ccc5c(O)c(/N=N/c6ccccc6)c(S(=O)(=O)O)cc5c4)ccc3c2O)cc1` yielded a half-maximal inhibitory concentration (IC50) of 2000 µM.

A further experiment has as its target T2, Histone acetyltransferase p300. Nature of the experiment: Inhibition of HAT p300-mediated […] assessed as residual activity at 1 mM using H4(1-20) and [14C]-acetyl CoA by scintillation counting; values are per cent of control.
In the case of `N=C(N)c1ccc(/C=C/c2ccc(C(=N)N)cc2)cc1`, the residual activity stood at 84%.
